In assay [1] the target is CNGA3 N5R-A, 613X channels (Homo sapiens, UniProt Q16281, R72A/R75A/R81A/R82A/R86A). Put plainly: Inside-out patch clamp, CNGA3 N5R-A, 613X. The assay is classed as biochemical.
Assay [2] addresses CNGA3 N2R-A, 613X channels (Homo sapiens, UniProt Q16281, R101A/R103A). Put plainly: Inside-out patch clamp, CNGA3 N2R-A, 613X. The assay is classed as biochemical.
In assay [3] the target is T1, CNGA3 C7K/R-A (K624A, K629A, R643A, R646A, K657A, K659A, R661A) channels (Homo sapiens, UniProt Q16281, K624A/K629A/K657A/K659A/R643A/R646A/R661A).
T1 sequence (Q16281 1-694 K624A/K629A/R643A/R646A/K657A/K659A/R661A): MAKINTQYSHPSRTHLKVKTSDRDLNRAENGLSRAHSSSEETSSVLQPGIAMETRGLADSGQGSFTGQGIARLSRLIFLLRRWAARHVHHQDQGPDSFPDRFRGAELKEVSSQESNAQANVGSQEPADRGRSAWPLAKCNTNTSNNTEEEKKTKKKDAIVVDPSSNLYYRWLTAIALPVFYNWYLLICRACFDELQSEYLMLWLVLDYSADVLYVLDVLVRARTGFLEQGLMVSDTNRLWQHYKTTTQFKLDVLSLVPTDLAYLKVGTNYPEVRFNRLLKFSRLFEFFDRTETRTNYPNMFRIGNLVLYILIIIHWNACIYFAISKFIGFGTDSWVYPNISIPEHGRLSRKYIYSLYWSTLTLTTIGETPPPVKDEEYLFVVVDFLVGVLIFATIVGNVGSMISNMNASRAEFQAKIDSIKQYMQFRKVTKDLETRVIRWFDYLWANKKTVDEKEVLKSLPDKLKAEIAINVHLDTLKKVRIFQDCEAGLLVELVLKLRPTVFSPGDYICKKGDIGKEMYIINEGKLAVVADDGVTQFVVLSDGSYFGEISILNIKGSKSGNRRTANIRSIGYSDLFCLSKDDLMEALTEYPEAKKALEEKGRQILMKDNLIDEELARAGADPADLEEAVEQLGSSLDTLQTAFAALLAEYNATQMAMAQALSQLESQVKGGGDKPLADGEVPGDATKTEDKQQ
Briefly: Inside-out patch clamp, CNGA3 C7K/R-A. The assay is classed as biochemical.

For assay [4], the target named is CNGA3 N7R-A (R72A, R75A, R81A, R82A, R86A, R101A, R103A) channels (Homo sapiens, UniProt Q16281, R101A/R103A/R72A/R75A/R81A/R82A/R86A). Briefly: Inside-out patch clamp, CNGA3 N7R-A. Format: biochemical.
Assay [5] deals with CNGA3 ΔN (2-156) channels (Homo sapiens, UniProt Q16281). Briefly: Inside-out patch clamp, CNGA3 ΔN. Format: biochemical.
The target in a further assay is A2ΔN+B3 channels (UniProt Q00195+Q9NQW8, DEL61-90). Put plainly: Inside-out patch clamp, A2ΔN+B3. The following applies: 1 µM PIP3. The assay is classed as biochemical, rat, human. The gist of the method: (§1)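 Subunit cRNAs (~20 ng, B in excess over A) injected into stage IV Xenopus oocytes; inside-out patches 2–7 d later, 20–22°C, symmetric 130 mM NaCl, 0.2 mM EDTA, 3 mM Hepes pH 7.2. Heteromer formation checked by 25 µM l-cis-diltiazem with 1 mM cGMP. diC8 phosphoinositides applied intracellularly in phosphatase-inhibitor cocktail. cGMP dose–response at +80 mV, leak-subtracted, Hill fit before/after for K1/2; mean ± SEM.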

In another assay the target is CNGA1 homomeric channels (Bos taurus, UniProt Q00194). Put plainly: Inside-out patch clamp, homomeric CNGA1. Format: biochemical, bovine. The following applies: PIP3 or PIP2 application.
Assay [6] addresses GST fusion of CNGA3 N-terminal region (A3N, amino acids 1–164) (Homo sapiens, UniProt Q16281). Briefly: In vitro PIP3-agarose bead pull-down, A3N. The assay is classed as binding. The following applies: PIP3-agarose beads, anti-GST immunoblot. The procedure, abridged: (§2)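 Recombinant GST fusions of channel fragments expressed in E. coli and purified; soluble fraction kept after 20,000 g, 4°C, 30 min. Protein (2 µg/ml) rocked with PIP3- or control agarose beads, 2 h, 4°C, in 10 mM Hepes pH 7.4, 50 mM NaCl, 2 mM EDTA, 0.25% Triton X-100, 0.25% NP-40. Five washes, elution in sample buffer, reducing SDS gel, anti-GST (1:2,000, overnight) immunoblot, chemiluminescence; […].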

Assay [7] deals with GST fusion of CNGA3 C-terminal region (A3C, amino acids 612–694) (Homo sapiens, UniProt Q16281). Briefly: In vitro PIP3-agarose bead pull-down, A3C. The following applies: PIP3-agarose beads, anti-GST immunoblot; not quantitative. The assay is classed as binding. The gist of the method:
as §2

The next assay concerns the target GST fusion A3C7K/R-A (Homo sapiens, UniProt Q16281, K624A/K629A/K657A/K659A/R643A/R646A/R661A). Briefly: In vitro PIP3-agarose bead pull-down, A3C7K/R-A. The assay is classed as binding. The following applies: PIP3-agarose beads, anti-GST immunoblot; compared with A3C. The gist of the method: as §2
Another assay deals with GST fusion A3C-635X (Homo sapiens, UniProt Q16281). Briefly: In vitro PIP3-agarose bead pull-down, A3C-635X. The assay is classed as binding. The following applies: PIP3-agarose beads, anti-GST immunoblot; compared with A3C. The gist of the method:
as §2

The next assay concerns the target A2ΔN+B1 channels (UniProt Q00195+Q14028, DEL61-90). Put plainly: Inside-out patch clamp, A2ΔN+B1. The assay is classed as biochemical, rat, human. The following applies: 1 µM PIP3. The gist of the method: as §1
The mark [8] stands for this setting: read-out: K1/2 cGMP, +80 mV, no PIPn.

CNGA1 homomeric channels, sequence (Q00194 whole entry, the tested form may be a part): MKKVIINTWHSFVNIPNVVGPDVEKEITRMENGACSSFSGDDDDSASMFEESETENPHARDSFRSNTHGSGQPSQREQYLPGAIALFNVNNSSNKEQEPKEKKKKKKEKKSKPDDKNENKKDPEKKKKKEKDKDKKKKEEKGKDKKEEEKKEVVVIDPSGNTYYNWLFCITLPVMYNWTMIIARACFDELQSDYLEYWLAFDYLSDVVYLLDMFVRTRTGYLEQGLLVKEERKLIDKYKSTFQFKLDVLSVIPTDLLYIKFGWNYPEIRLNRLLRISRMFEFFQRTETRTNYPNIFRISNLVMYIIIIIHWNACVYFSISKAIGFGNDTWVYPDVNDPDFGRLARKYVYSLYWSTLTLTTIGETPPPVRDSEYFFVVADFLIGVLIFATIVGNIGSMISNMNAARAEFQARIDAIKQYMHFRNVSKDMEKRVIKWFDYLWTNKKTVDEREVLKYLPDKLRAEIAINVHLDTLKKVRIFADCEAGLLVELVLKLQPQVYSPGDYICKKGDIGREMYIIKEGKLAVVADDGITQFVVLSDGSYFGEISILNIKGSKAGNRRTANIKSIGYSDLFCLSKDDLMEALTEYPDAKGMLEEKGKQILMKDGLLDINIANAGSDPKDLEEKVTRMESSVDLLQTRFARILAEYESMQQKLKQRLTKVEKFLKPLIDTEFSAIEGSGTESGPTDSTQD

Turning to `Nc1nc2c(ncn2[C@@H]2O[C@@H]3COP(=O)(O)O[C@H]3[C@H]2O)c(=O)[nH]1` [cGMP, cyclic guanosine monophosphate], the Hill coefficient is 1.71 ± 0.05 (8) in assay [1] (cGMP activation); 1.68 ± 0.03 (4) in [2] (cGMP activation); 2.00 ± 0.00 (6) in [3] (cGMP activation); 1.59 ± 0.18 (4) in [4] (cGMP activation); 1.77 ± 0.07 (9) in [5] (cGMP activation). The EC50 is 16.7 ± 0.98 µM in assay [1] (setting [8]); 16.1 ± 0.59 µM in assay [2] (setting [8]); 9.37 ± 0.29 µM in assay [3] (setting [8]); 8.89 ± 1.15 µM in assay [4] (setting [8]); 9.16 ± 0.65 µM in assay [5] (setting [8]). In assay [3] (saturating cGMP), the “Po max cGMP” value is on record as 0.92 ± 0.01 (4).

Regarding “phosphatidylinositol (3,4,5)-trisphosphate [PIP3]”, the “regulation of K1/2 cGMP by PIP3” value on A2ΔN+B3 channels and on A2ΔN+B1 channels was “insensitive to regulation by PIP3” throughout. Besides, the “effect on relative cAMP efficacy” value on CNGA1 homomeric channels was “decreased relative cAMP efficacy”. Moreover, the “in vitro PIP3 binding” value in assay [6] is listed as “able to directly bind PIP3”; in [7], “binding was observed”; at GST fusion A3C7K/R-A it was “attenuated binding to PIP3 beads”; at GST fusion A3C-635X it was “attenuated binding to PIP3 beads”.

Values taken from PMC3607822 (The Journal of General Physiology, 2013).
